# Compounds with a hit are over-represented: about 1.6% of the library has one in this group of screens.
# RBBP9 inhibitor: inhibitors of human serine hydrolase RBBP9. O75884. recombinant RBBP9, FP-Rh probe fluorescence polarization. inhibition, % at 7.94 µM. hit rate 0.2% among 220,000. AID 1515;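 active = inhibition above the campaign mean of all tested compounds plus 3 SD, cut at about 14% in these data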;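 also: plate controls were DMSO wells with RBBP9 for no effect and wells lacking RBBP9 protein for full effect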
# Target sequence (O75884 whole entry, looked up): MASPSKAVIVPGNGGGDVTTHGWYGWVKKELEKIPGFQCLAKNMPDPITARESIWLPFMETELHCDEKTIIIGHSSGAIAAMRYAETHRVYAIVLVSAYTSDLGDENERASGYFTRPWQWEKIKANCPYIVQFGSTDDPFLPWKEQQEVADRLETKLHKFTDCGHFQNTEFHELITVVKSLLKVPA
#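 Test system: recombinant human RBBP9; Timing: 30 min then 45 min, 25 °C; Detection: fluorescence polarization; Control set: RBBP9 with DMSO as uninhibited control, no-protein wells as full inhibition; Compound dosing: one concentration, 7.94 µM nominal, 0.794% DMSO; Probe or stimulus: FP-Rh activity-based probe, 375 nM before mixing.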
# eIF4H inh: inhibitors of RNA binding by human eIF4H; Q15056; eIF4H fluorescence polarization binding assay; inhibition, % at 35 µM; hit rate 0.94% among 290,000;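 also: calls also rest on retests at 20 µM and on dose response follow-up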
# TCR-CD3 inh: inhibitors of human TCR-CD3 interaction; hit rate 0.37% among 360,000; TAMRA-labeled TCR probe fluorescence, biochemical; inhibition, % at 9.4 µM; in the data active = inhibition above about 19%;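 also: recombinant mutant TCR 2C K166C tagged with TAMRA read by polarization; 0% = receptor in buffer alone and 100% = receptor with positive control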
# MLLE-PAM2 inh: blocks PAM2 peptide binding to the PABP1 MLLE domain | GST-MLLE / FITC-PAM2 fluorescence polarization | inhibition, % at 20 µM | hit rate 0.36% among 360,000 | P11940; in the data active = inhibition above about 35%, passing the limit was not always enough;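 also: plate controls were DMSO wells with GST-MLLE for no effect and wells lacking GST-MLLE protein for full effect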
# PABP polyA inh: PABP-poly(A) binding inhibition; P11940; PABP-poly(A) RNA binding, fluorescence polarization; calls only at 35 µM; hit rate 1% among 290,000; AID 2014;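 also: calls also rest on retests at 20 µM and on dose response follow-up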
# * hit, by the source's call; i = inactive; ? = inconclusive; · = no result shown; + = active, no number. Unless noted, no rule for the calls is given here.
SMILES,RBBP9 inhibitor,eIF4H inh,TCR-CD3 inh,MLLE-PAM2 inh,PABP polyA inh
COc1cc(/C=c2\s/c(=C(/C#N)C(=O)N3CCCC3)n(-c3ccccc3)c2=O)ccc1O,-13.5,80.0*,-12.4,-32.5,+
CCN1C(=O)/C(=C2/SC(C)=C(C)N2CC)SC1=S,-3.3,-0.2,7.2,52.2*,i
CN1/C(=C/c2cccc[n+]2C)Sc2ccccc21,·,-1.7,4.6,-140.4,+
N=c1c(C(=O)NCc2ccccc2)cc2c(=O)n3ccccc3nc2n1Cc1ccco1,0.7,84.4*,5.0,4.1,+
COc1ccc(N2CCN(C(=O)C3CCN(S(=O)(=O)c4ccc5c(c4)CC(C)N5C(=O)C4CC4)CC3)CC2)cc1 (stereo not given),·,·,8.9,·,·
COC(=O)c1cc2c(c3c4cc(F)ccc4n(C(=O)c4ccccc4)c13)C(=O)N(C1CCCCC1)C2,·,·,-8.6,·,·
O=C(N[C@H](c1cccc(Br)c1)[C@@H]1CCCC=C1c1ccccc1)C(F)(F)F,·,·,0.3,·,·
CC1=NN(Cc2ccccc2)C(=O)/C1=C\c1ccc(N(C)C)cc1,-4.1,-26.4,-6.3,-25.3,i
N=c1c(C(=O)NCc2ccco2)cc2c(=O)n3ccccc3nc2n1Cc1ccc(Cl)cc1,-2.2,52.3,-11.2,-23.9,i
CO/N=C(\C(=O)N[C@@H]1C(=O)N2C(C(=O)O)=C(COC(N)=O)CS[C@H]12)c1ccco1,-9.5,5.6*,1.9,19.0,+
N#Cc1c(-c2ccco2)cc(-c2ccc(F)cc2)nc1N,-2.3,62.1*,-0.7,-62.9,+
CC(C)[C@H](NC(=O)Cc1ccccc1)C(=O)OCc1cc(=O)n2c(n1)sc1ccccc12,-5.6,75.4*,11.6,-14.6,+
COC(=O)c1[nH]c2ccc(C)cc2c1NC(=O)CCN1CCN(C2CCCCC2)CC1,-7.8,2.4,·,·,i
Cc1ccc(NS(=O)(=O)c2cc3c4c(cccc4c2)C(=O)NC3=O)cc1C,-3.4,57.0,6.7,0.4,+
O=C(CSC1=NCCS1)Nc1ccccc1F,-9.5,-0.7,-5.8,42.8*,i
N#Cc1ccc(OCCCN2CCC(C(O)(C3=CCCC3)c3ccccc3)CC2)cc1 (stereo not given),·,·,0.0,·,·
COc1cccc(C(CC2=CCCCC2)NC(=O)C(F)(F)F)c1 (stereo not given),·,·,4.4,·,·
COc1cccc(C(=O)N[C@H](C(=O)N2CCC[C@H]2C(=O)NCCc2ccccc2Cl)c2ccccc2)c1,·,·,5.6,·,·
CC1CCC(C(C)C)C(OCC(O)C[N+]2(C)CCCCC2)C1 (stereo not given),4.0,2.6,-7.3,-108.3,+
CCn1c(C)[n+](CC)c2ccc(C(=O)N(C)c3ccccc3)cc21,-10.7,-3.5,-4.5,-112.9,+
N#Cc1cccc(NC(=O)CSc2sc3c(O)cc(=O)[nH]c3c2C#N)c1,·,27.2,11.1,-10.2,i
CCOC(=O)c1c2ccc(OCC(=O)NN)cc2n2ccccc12,-1.3,9.7,1.7,58.0*,i
CC(C)c1[nH]nc2c1C(c1ccccc1)N(c1ccccc1)C2=O (stereo not given),·,·,-1.1,·,·
O=C(CC1c2ccccc2C=C(c2ccsc2)N1c1ccc(-c2cccnc2)cc1)C1CC1 (stereo not given),·,·,2.8,·,·
O=C(Nc1ccccc1)c1sc(N2CCOCC2)nc1-c1ccccc1,1.2,+,-3.5,-1.7,+
SMILES,RBBP9 inhibitor,eIF4H inh,TCR-CD3 inh,MLLE-PAM2 inh,PABP polyA inh
O=C(N[C@H](Cc1ccccc1)C(=O)NCCN1CCOCC1)[C@H]1O[C@@H](n2ccc(=O)[nH]c2=O)[C@H](O)[C@@H]1O,·,·,6.6,·,·
COCCNC(=S)N(C)[C@H]1C[C@H]2c3[nH]c4ccccc4c3CCN2C(=O)[C@H]1[C@H](C)O,·,·,-3.0,·,·
CCCNC(=S)Nc1ccc(Cl)cc1C,-1.3,-8.6,1.8,-4.3,i
CC(=O)N1CCc2cc(N=NC3=C(O)CC(C)(C)CC3=O)ccc21,-7.5,100.8*,3.6,-94.6,+
COc1ccc(CCNC(=O)c2ccc3c(=O)n(Cc4ccco4)c(=S)[nH]c3c2)cc1OC,-2.4,72.8*,2.1,-28.8,+
Cc1cc(C(=O)COC(=O)c2ccncc2)c(C)n1Cc1ccco1,-3.5,55.0*,-6.9,-29.1,+
C/C(=N\NC(=S)NCCc1ccccc1)c1cccc(Br)c1,-0.5,-9.2,-2.5,39.5*,i
CCOc1ccc(-c2ccc(SCC(=O)Nc3nnc(CC)s3)nn2)cc1,12.3,-2.1,2.0,25.7,i
Cc1cc(C)nc(SCC(=O)c2cc3ccccc3oc2=O)n1,-0.5,-2.1,5.1,29.1,i
Cc1cc(C)c(S(=O)(=O)/N=C2\C=C(Nc3ccc(C(=O)O)cc3)C(=O)c3ccccc32)c(C)c1,·,60.4*,2.6,8.2,+
Cc1ccc(CNS(=O)(=O)c2ccc([N+](=O)[O-])cc2)cc1,·,5.9,2.2,0.8,i
CC1(C)OC(=O)N(CCc2ccccc2)C1(C)O (stereo not given),-8.3,-3.5,10.1,1.1,i
CNC(=O)/C(C#N)=C\c1ccc(CNS(=O)(=O)c2ccc(Cl)cc2)o1,-3.2,3.3,4.9,-109.2,+
COc1ccc(-c2ccc3c(n2)CCCN3S(=O)(=O)c2c(C)noc2C)cc1,·,·,-3.0,·,·
Cc1ccc(NC2=CC(=O)CC(c3ccco3)C2)c(N)c1 (stereo not given),-4.5,103.6*,-8.1,-3.7,+
O=C(CCl)Nc1ccc(-c2ccccc2)cc1,-1.5,4.3,-0.7,-1.4,i
C[C@@H]1CN([C@@H](C)CO)C(=O)CCCn2cc(nn2)CO[C@H]1CN(C)C(=O)Nc1ccc2c(c1)OCO2,·,·,9.6,·,·
Cc1ccc(S(=O)(=O)Cc2ccc([N+](=O)[O-])cc2)cc1,·,97.7*,-1.3,8.1,+
CCOC(=O)C1=C(C(=O)OCC)C2N(Cc3ccc(C#N)cc3)c3ccccc3[C@@]23C[C@@H](C(=O)OC)N(S(=O)(=O)c2ccc(C)cc2)C3=N1 (stereo not given in full),·,·,-0.3,·,·
Oc1ccc(CNc2ccc(F)cc2)c2cccnc12,2.8,14.9,1.7,27.2,i
NC(=O)COc1ccc(/C=N/NS(=O)(=O)c2ccccc2)cc1,-10.6,96.1,-2.3,-36.7,+
Cc1ccc(S(=O)(=O)N2CC(CBr)=CCC2c2ccccc2)cc1 (stereo not given),·,·,3.3,·,·
C=CCn1c(SCC(C)=O)nc2scc(-c3ccco3)c2c1=O,·,67.1*,-0.6,-3.2,+
S=C(Nc1ccc(Nc2ccccc2)cc1)Nc1ccccn1,0.2,-8.0,-0.1,38.4*,i
S=C1NC[C@H](Cc2ccccc2)N1CC1CCN(CCCC2CCCCC2)CC1,·,·,1.2,·,·
COc1cccc(CNC(=O)[C@H]2CCCN2C(=O)[C@H]2CCCN2C(=O)c2ccc(F)c(F)c2)c1,·,·,6.3,·,·
Oc1c(Br)cc(Br)c(/C=N/n2c(-c3ccccc3)n[nH]c2=S)c1Br,·,43.9*,-0.4,14.4,+
C/C(=N\NC(=O)c1ccc(NS(=O)(=O)c2cccs2)cc1)c1ccc(C(C)(C)C)cc1,-9.3,-5.6,-1.5,-2.3,i
COc1ccc(OCC(=O)Nc2c3c(nn2C(C)(C)C)CS(=O)(=O)C3)cc1,·,-4.5,0.3,2.5,i
